Calls of active or inactive are those of the source. The calls are words filed in the database; no cut-off is given here.
What was measured:
[1] = test system: HCT-116; assay: Apoptosis in human HCT116 cells; type: functional, cell-based
[2] = test system: T-24; assay: Induction of histone H4 acetylation in human T24 cells after 16 hrs by immunoblot relative to MS-275; type: functional, cell-based; conditions: T-24, 16 h
In short: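 T24 cells exposed to 0, 1, 5 and 25 µM for 16 h, then harvested. Histones acid-extracted, run on SDS–PAGE and immunoblotted with antibodies to H4 and to acetylated H4. Relative effective concentration expressed against MS-275 at 1 µM.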

[3] = test system: T-24; assay: Induction of p21WAF1/Cip1 expression in human T24 cells […] after 16 hrs by Western blot analysis relative to MS-275; type: functional, cell-based; conditions: T-24, 16 h
In short: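 T24 cells exposed to 0, 1, 5 and 25 µM or DMSO alone for 16 h. Whole-cell lysates analysed by Western blot with p21WAF1/Cip1 antibody. Relative effective concentration expressed against MS-275 at 1 µM.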

[4] = test system: HMEC; assay: Antiproliferative activity against human HMEC cells by MTT assay; type: cell-based
In short: (§1)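 MTT read-out of cell proliferation/cytotoxicity in human colon cancer HCT116 cells and in normal human mammary epithelial cells (HMEC); IC50 derived.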

[5] = test system: HCT-116; assay: Antiproliferative activity against human HCT116 cells by MTT assay; type: functional, cell-based; in short: as §1
[6] = test system: HCT-116; assay: Cell cycle arrest in HCT116 cells by accumulation at G2/M phase; type: functional, cell-based; conditions: Homo sapiens
[7] = target: Histone deacetylase 1 (Homo sapiens, UniProt Q13547); assay: Inhibition of human recombinant HDAC1 expressed in insect Sf9 cells
Sequence of Histone deacetylase 1 (Q13547 whole entry): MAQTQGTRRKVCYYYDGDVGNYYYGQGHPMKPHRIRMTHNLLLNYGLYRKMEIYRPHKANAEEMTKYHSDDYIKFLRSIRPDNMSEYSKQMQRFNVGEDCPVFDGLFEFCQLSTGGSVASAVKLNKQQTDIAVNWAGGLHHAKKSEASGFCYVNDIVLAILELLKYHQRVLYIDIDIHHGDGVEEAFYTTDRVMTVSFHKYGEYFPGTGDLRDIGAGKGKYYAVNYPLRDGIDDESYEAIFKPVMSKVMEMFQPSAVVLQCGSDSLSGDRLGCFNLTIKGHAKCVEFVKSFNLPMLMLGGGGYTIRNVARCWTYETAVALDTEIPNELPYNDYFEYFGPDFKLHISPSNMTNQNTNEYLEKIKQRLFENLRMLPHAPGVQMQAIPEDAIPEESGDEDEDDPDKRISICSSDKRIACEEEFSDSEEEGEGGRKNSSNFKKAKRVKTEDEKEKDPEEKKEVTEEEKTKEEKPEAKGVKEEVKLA
In short: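 FLAG-tagged recombinant HDAC1 expressed in Sf9 cells, purified by anti-FLAG affinity resin and size-exclusion chromatography. Substrate BocLys(acetyl)AMC. Deacetylated product detected fluorometrically after trypsin release of AMC (excitation 360 nm). IC50 determined.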

[8] = Oral bioavailability in Sprague-Dawley rat at 5.0 mg/kg, po; type: ADME, organism-based; conditions: in vivo
In short: (§2)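 Pharmacokinetics with single dosing at 2.5 mg/kg iv or 5.0 mg/kg po. Vehicles were acidified saline or acidified saline/PEG400. Half-life and oral availability were determined.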

[9] = Half life in Sprague-Dawley rat at 2.5 mg/kg, iv; type: ADME, organism-based; design: dose 2.5 mg/kg, route intravenous; conditions: in vivo; in short: as §2
[10] = test system: A549; assay: Antitumor activity against A549 xenografted nude mouse assessed as tumor growth inhibition at 80 mg/kg, po after 14 days; type: functional, Homo sapiens; conditions: A549, 336 h
In short: (§3)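 Human tumour xenografts (A549 non-small cell lung, DU145 prostate, HCT116 colon) grown in nude mice, 6 animals per group. Dosing once daily for 14 days, intraperitoneal or oral. Read-out is % tumour growth inhibition versus vehicle-treated control animals.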

[11] = test system: DU-145; assay: Antitumor activity against DU145 xenografted nude mouse assessed as tumor growth inhibition at 80 mg/kg, po after 14 days; type: functional, Homo sapiens; conditions: DU-145, 336 h; in short: as §3
[12] = test system: HCT-116; assay: Antitumor activity against HCT116 xenografted nude mouse assessed as tumor growth inhibition at 40 mg/kg, ip after 14 days; type: functional, Homo sapiens; conditions: HCT-116, ip, 336 h, route intraperitoneal; in short: as §3
[13] = test system: HCT-116; assay: Antitumor activity against HCT116 xenografted nude mouse assessed as tumor growth inhibition at 20 mg/kg, ip after 14 days; type: functional, Homo sapiens; conditions: HCT-116, ip, 336 h, route intraperitoneal; in short: as §3

SMILES	EC50 [2]	EC50 [3]	IC50 [5]	IC50 [7]	bioavailability [8]	half-life [9]	Activity [1]	IC50 [4]	Activity [6]	inhibition in vivo at 80 mg/kg [10]	inhibition in vivo at 80 mg/kg [11]	inhibition in vivo at 40 mg/kg [12]	inhibition in vivo at 20 mg/kg [13]
Nc1ccccc1NC(=O)c1ccc(Cn2nnc3ccccc3c2=O)cc1	1000 nM	1000 nM	600 nM	200 nM			Active	17000 nM	Active				
Cc1nc2ccccc2c(=O)n1Cc1ccc(C(=O)Nc2ccccc2N)cc1	1000 nM	2000 nM	600 nM	80 nM	16%	0.9 h	Active	> 50000 nM	Active				
Nc1ccccc1NC(=O)c1ccc(Cn2c(=O)c3ccccc3n(CCN3CCOCC3)c2=O)cc1	3000 nM	5000 nM	1000 nM	400 nM			Active	> 25000 nM	Active				
Nc1ccccc1NC(=O)c1ccc(CN2C(=O)c3ccccc3C2=O)cc1	5000 nM	3000 nM	5000 nM	200 nM			Active	> 50000 nM	Active				
Cn1c(=O)n(Cc2ccc(C(=O)Nc3ccccc3N)cc2)c(=O)c2ccccc21	1000 nM	1000 nM	700 nM	100 nM			Active	> 42000 nM	Active				
COc1ccc(Cn2c(=O)n(Cc3ccc(C(=O)Nc4ccccc4N)cc3)c(=O)c3ccccc32)cc1	1000 nM	3000 nM	800 nM	100 nM			Active	> 25000 nM	Active				
Nc1ccccc1NC(=O)c1ccc(CN2Cc3ccccc3C2=O)cc1	1000 nM	2000 nM	500 nM	100 nM	34%	0.6 h	Active	37000 nM	Active				
CCn1c(=O)n(Cc2ccc(C(=O)Nc3ccccc3N)cc2)c(=O)c2ccccc21	1000 nM	600 nM	400 nM	200 nM			Active	25000 nM	Active				
Nc1ccccc1NC(=O)c1ccc(Cn2cnc3ccccc3c2=O)cc1	< 1000 nM	1000 nM	400 nM	100 nM			Active	28000 nM	Active				

Continued, in another order:

EC50 [2]	EC50 [3]	IC50 [5]	IC50 [7]	bioavailability [8]	half-life [9]	SMILES	Activity [1]	IC50 [4]	Activity [6]	inhibition in vivo at 80 mg/kg [10]	inhibition in vivo at 80 mg/kg [11]	inhibition in vivo at 40 mg/kg [12]	inhibition in vivo at 20 mg/kg [13]
1000 nM	3000 nM	800 nM	300 nM	64%	1.2 h	CCn1c(=O)n(Cc2ccc(C(=O)Nc3ccccc3N)cc2)c(=O)c2sccc21	Active	> 50000 nM	Active				
< 1000 nM	2000 nM	600 nM	100 nM			Nc1ccccc1NC(=O)c1ccc(CC2Cc3ccccc3C2=O)cc1 (configuration not stated)	Active	8000 nM	Active				
1000 nM	1000 nM	400 nM	60 nM	47%	1.3 h	Nc1ccccc1NC(=O)c1ccc(Cn2c(=O)[nH]c3ccsc3c2=O)cc1	Active	29000 nM	Active	55%	67%	61%	
1000 nM	1000 nM	1000 nM	300 nM	38%	2.1 h	CN(C)CCn1c(=O)n(Cc2ccc(C(=O)Nc3ccccc3N)cc2)c(=O)c2ccccc21	Active	> 25000 nM	Active				
1000 nM	1000 nM	300 nM	30 nM			Nc1ccccc1NC(=O)c1ccc(Cc2coc3ccccc3c2=O)cc1	Active	9000 nM	Active				
1000 nM	2000 nM	300 nM	100 nM			Nc1ccccc1NC(=O)c1ccc(Cn2c(=O)oc3ccccc3c2=O)cc1	Active	21000 nM	Active				
1000 nM	2000 nM	800 nM	60 nM			Nc1ccccc1NC(=O)c1ccc(Cn2c(=O)[nH]c3ccccc3c2=O)cc1	Active	18000 nM	Active			59%	51%
2000 nM	1000 nM	900 nM	90 nM			Nc1ccccc1NC(=O)c1ccc(CC2COc3ccccc3C2=O)cc1 (configuration not stated)	Active	6000 nM	Active				
1000 nM	1000 nM	700 nM	200 nM	47%	1.4 h	Nc1ccccc1NC(=O)c1ccc(Cn2cnc3ccsc3c2=O)cc1	Active	> 50000 nM	Active	42%	45%		
3000 nM	3000 nM	2000 nM	1000 nM			Nc1ccccc1NC(=O)c1ccc(CC2COc3ccccc3C2)cc1 (configuration not stated)	Active	23000 nM	Active				
